hERG protect = hERG (human) protection from proarrhythmic block | Q12809 | CHO-hERG, FluxOR thallium flux, dofetilide IC70 present | activation (rescue from dofetilide block), less the hit threshold, % at 10 µM | actives 0.51% (n = 310,000) | AID 1511;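 active means activation above the mean of controls blocked by dofetilide plus 5 SD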;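 further: thallium influx through hERG after potassium depolarization seen as dye fluorescence rise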
KCNQ1 block = human KCNQ1 channel inhibition; actives 1.3% (n = 310,000); B-score at 10 µM; CHO-K1 KCNQ1, FluxOR thallium flux fluorescence; hits give high values; AID 2642;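 active means compounds whose thallium flux B-score, printed positive for inhibition, exceeds three library SD while starting fluorescence stays within three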;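 further: channel opened by potassium depolarization with thallium stimulus after 20 min compound exposure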
KCNQ1 act = potentiators or activators of human KCNQ1 potassium channel; P51787; CHO-K1 KCNQ1, thallium flux FluxOR fluorescence; hits give high values; B-score at 10 µM; actives 0.35% (n = 310,000); AID 2648;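 active means fluorescence ratio B-score, a plate-corrected score, at least three library SD, with initial intensity B-score within 5 SD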
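System: CHO-K1 cells stably expressing KCNQ1 / Medium: assay buffer for compound exposure, DMSO matched across wells / Reagent: thallium- and potassium-containing depolarizing buffer / Compound: one concentration, matched DMSO / Incubation: 20 min compound pretreatment at room temperature / Measured by: kinetic FluxOR fluorescence, 10 s baseline plus 110 s post-stimulus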
Kir21 block = Kir2.1 (mouse) channel inhibition. actives 0.85% (n = 310,000). P35561. AID 1672. HEK293-Kir2.1, FluxOR thallium flux fluorescence; hits give low values. B-score at 10 µM;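 active means fluorescence ratio B-score at or below minus 3 SD of library scores, with starting-brightness B-score within 2 SD, cut at about -4.2 in these data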;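 further: channel flux triggered by added potassium and thallium sulfate stimulus; B-score of peak minus minimum fluorescence over baseline after thallium stimulus; more negative B-score means stronger Kir2.1 block with less thallium influx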
Target sequence (P35561 whole entry, looked up): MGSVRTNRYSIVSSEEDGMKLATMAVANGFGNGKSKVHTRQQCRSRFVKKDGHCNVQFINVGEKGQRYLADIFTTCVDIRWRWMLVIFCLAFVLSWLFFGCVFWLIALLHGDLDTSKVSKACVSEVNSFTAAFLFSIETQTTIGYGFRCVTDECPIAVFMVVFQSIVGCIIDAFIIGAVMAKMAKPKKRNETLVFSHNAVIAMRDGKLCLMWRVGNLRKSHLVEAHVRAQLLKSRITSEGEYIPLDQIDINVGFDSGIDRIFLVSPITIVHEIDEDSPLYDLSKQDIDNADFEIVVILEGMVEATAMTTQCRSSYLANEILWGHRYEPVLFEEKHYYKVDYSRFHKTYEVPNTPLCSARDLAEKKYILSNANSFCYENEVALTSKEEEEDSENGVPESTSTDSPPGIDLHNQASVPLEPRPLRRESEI
KCNK3 inh = human KCNK3 channel inhibition, primary screen. O14649. CHO-KCNK3 thallium flux, FluxOR fluorescence; hits give low values. B-score at 10 µM. actives 0.84% (n = 340,000);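 active means B-score under library mean minus 4 SD, starting fluorescence ratio at most library mean plus 5 SD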;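 further: more negative B-score means stronger inhibition of thallium flux through KCNK3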
KCNK9 inh = human KCNK9 channel inhibition; HEK293 KCNK9, FluxOR thallium flux fluorescence; hits give low values; AID 488922; actives 1.2% (n = 310,000); B-score at 10 µM;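 active means ratio B-score over 3 SD below the library mean, with starting fluorescence within 5 SD of its mean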;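 further: negative B-score means less thallium flux so channel inhibition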
KCNK3 confirm = human KCNK3 channel inhibition, confirmation assay; ratio percent of control, % at 10 µM; shares compounds with KCNK3 inh; AID 651638; actives 99% (n = 2,400); CHO-KCNK3 thallium flux, FluxOR fluorescence; 0% buffer, 100% carvedilol maximal block;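 active means ratio percent of control, averaged over triplicates, above buffer control mean plus 5 SD, cut at about 64% in these data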;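 further: ratio is the fluorescence rise from min to max over baseline after thallium stimulus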
KCNK3 noninduced = activity in cells without induced KCNK3 expression | shares compounds with KCNK3 inh | non-induced KCNK3 parental cells, FluxOR thallium flux; hits give low values | actives 40% (n = 2,400) | thallium flux ratio (lower = more inhibition) at 10 µM;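 active means thallium flux ratio, averaged over three wells, more than 5 SD below the buffer control mean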;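 further: host cells are CHO cells without KCNK3 induction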
Hits are given with their value; – = inactive; · = no result shown. An excerpt weighted towards active compounds, which were near 3.7% of everything screened.

SMILES	hERG protect	KCNQ1 block	KCNQ1 act	Kir21 block	KCNK3 inh	KCNK9 inh	KCNK3 confirm	KCNK3 noninduced
O=C(COc1ccc(F)cc1)N1CCC(Cc2ccccc2)CC1	–	–	–	–	–	–	·	·
CCOc1ccccc1/C=N/N1CCN(Cc2ccccc2)CC1	–	–	–	–	-11	–	83	–
Cc1ccccc1NC(=O)NCCCCc1ccccc1	–	–	–	–	–	–	·	·
Cn1cc([N+](=O)[O-])c(C(=O)NC2CCCCCCC2)n1	–	–	–	–	–	–	·	·
COc1cc(SC)ccc1C(=O)Nc1ccc2c(c1)CCC2	–	–	–	–	–	–	·	·
CCN(CC)S(=O)(=O)c1ccc(C)c(NC(=S)N2CCN(C/C=C/c3ccccc3)CC2)c1	–	–	–	–	-11	–	101	–
CCC(=O)OC1(C(C)=O)CCC2C3CCC4=CC(=O)CCC4(C)C3CCC21C (stereo not drawn)	·	·	·	·	–	·	·	·
COc1ccc(/C=C2\COc3ccccc3C2=O)c(OC)c1	–	–	–	–	-9.6	–	121	–
CN(CC(=O)NC(=O)NCc1ccccc1)CC(=O)Nc1ccc(Cl)c(C(F)(F)F)c1	–	–	–	–	–	–	·	·
COc1ccccc1N(CC(O)CN1C(C)CCCC1C)S(=O)(=O)c1ccccc1 (stereo not drawn)	–	–	–	–	–	–	·	·
CC(O)c1nc2ccc(C(=O)O)cc2[nH]1 (stereo not drawn)	–	–	–	–	–	–	·	·
O=C(Nc1cccc(NC(=O)c2ccccc2Cl)c1)c1ccco1	–	–	–	–	-8.7	–	98	–
CCCN(CCC)c1nc(C#N)nc(N(CCC)CCC)n1	–	–	–	–	-11	–	102	–
O=C(Cc1ccccc1)Nc1ccccc1N1CCCC1	–	–	–	–	–	–	·	·
Fc1ccccc1/C=C1\CCCC2=C1NC(=S)NC2c1ccccc1F (stereo not drawn)	–	–	–	–	-9	–	101	–
Clc1ccc(C2Nc3cccc4cccc(c34)N2)cc1Cl	–	–	–	–	–	–	·	·
CCN(c1cccc(C)c1)S(=O)(=O)c1ccc(-c2cc(C)no2)s1	–	–	–	–	-8.79	–	102.7	–
COC(=O)c1cc(NC(=O)c2cc(-c3ccccc3Cl)oc2C(F)(F)F)ccc1N1CCOCC1	–	8	–	–	-11	–	84	0.12
Cc1cc(N/N=C/c2ccc3c(c2)OCO3)nc2ccccc12	–	–	–	–	-11	–	113	–
Cc1csc(SCC(=O)c2cc(C)n(Cc3cccs3)c2C)n1	–	–	–	–	-9.5	–	133	0.14
Cc1nn(C(C)(C)C)c(OC(=O)c2cccs2)c1Sc1ccccc1	–	–	–	–	-12	-8.1	101	–
CCOC(=O)[C@@H]1[C@H]2COc3ccccc3[C@@H]2N2C(=O)N(c3ccccc3)C(=O)[C@@]12C	–	–	–	–	–	–	·	·
COc1ccc(CNc2oc(COc3ccccc3)nc2C#N)cc1	–	–	–	–	-8.93	–	117.0	0.157
N#C/C(=C\c1ccc(N2CCOCC2)o1)c1ccccc1	–	–	–	–	-9	–	144	0.081
O=C(OCC(=O)N1CCCc2ccccc21)c1ccc(S(=O)(=O)C(F)F)cc1	–	–	–	–	–	–	·	·
CCOC1C(=O)NC(=O)N1Cc1ccccc1 (stereo not drawn)	–	–	–	–	-9.3	–	81	–
COc1ccc(C(=O)CSc2nc(N)nc(SC)c2C#N)cc1	–	–	–	–	–	–	·	·
